# Changes are numbered by the printed parent chain.
# Tests used:
# [1] = biological target: T1, full length Vav3 wild-type in LNCaP cells (Homo sapiens, UniProt Q9UKW4); test: Membrane translocation of GFP-tagged protein, confocal microscopy; type: cell-based; conditions: 10 μM PMA
# T1 sequence (Q9UKW4 1-847): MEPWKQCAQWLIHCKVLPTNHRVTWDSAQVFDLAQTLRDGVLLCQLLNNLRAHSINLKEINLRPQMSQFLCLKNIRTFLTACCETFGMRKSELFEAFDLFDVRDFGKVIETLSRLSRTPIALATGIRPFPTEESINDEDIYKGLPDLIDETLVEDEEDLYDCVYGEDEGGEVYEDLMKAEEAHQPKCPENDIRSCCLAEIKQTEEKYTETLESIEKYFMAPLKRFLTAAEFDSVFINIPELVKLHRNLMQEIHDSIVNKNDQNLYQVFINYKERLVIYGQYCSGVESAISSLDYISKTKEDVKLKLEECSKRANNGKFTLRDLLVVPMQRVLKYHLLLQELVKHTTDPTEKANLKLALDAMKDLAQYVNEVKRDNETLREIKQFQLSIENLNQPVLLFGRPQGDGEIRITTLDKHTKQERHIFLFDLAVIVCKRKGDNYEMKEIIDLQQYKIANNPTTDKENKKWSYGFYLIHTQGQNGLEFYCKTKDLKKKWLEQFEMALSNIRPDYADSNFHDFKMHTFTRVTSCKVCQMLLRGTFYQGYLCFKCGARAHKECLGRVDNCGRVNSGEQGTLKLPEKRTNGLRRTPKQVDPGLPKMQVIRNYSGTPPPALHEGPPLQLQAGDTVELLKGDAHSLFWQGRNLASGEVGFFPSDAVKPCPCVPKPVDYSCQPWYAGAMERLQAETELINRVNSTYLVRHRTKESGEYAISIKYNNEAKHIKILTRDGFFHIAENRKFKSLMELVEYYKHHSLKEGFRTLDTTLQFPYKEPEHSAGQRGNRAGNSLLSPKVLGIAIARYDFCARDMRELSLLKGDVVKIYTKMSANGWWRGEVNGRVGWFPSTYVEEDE
# Summary of the method: (§1)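 LNCaP cells (passage 3–20) grown in RPMI 1640 with 10% FBS and 2 mM L-glutamine at 37°C, transfected with GFP constructs at 75% confluency; PMA added 24 h later. Confocal imaging with 488 nm excitation and 535–553 nm emission. Membrane/cytoplasm mean-intensity ratio from 3 membrane and 3 cytoplasm regions (~5 μm²) at 0, 5, 10, 30, 45 min (120 min where indicated). Mean ± SEM, ≥3 cells in each of ≥3 independent experiments; Student's t-test.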
# [2] = biological target: T2, Vav3 CaWT in LNCaP cells (Homo sapiens, UniProt Q9UKW4); test: as above; type: cell-based; conditions: 10 μM PMA
# T2 sequence (Q9UKW4 177-847 limits assumed): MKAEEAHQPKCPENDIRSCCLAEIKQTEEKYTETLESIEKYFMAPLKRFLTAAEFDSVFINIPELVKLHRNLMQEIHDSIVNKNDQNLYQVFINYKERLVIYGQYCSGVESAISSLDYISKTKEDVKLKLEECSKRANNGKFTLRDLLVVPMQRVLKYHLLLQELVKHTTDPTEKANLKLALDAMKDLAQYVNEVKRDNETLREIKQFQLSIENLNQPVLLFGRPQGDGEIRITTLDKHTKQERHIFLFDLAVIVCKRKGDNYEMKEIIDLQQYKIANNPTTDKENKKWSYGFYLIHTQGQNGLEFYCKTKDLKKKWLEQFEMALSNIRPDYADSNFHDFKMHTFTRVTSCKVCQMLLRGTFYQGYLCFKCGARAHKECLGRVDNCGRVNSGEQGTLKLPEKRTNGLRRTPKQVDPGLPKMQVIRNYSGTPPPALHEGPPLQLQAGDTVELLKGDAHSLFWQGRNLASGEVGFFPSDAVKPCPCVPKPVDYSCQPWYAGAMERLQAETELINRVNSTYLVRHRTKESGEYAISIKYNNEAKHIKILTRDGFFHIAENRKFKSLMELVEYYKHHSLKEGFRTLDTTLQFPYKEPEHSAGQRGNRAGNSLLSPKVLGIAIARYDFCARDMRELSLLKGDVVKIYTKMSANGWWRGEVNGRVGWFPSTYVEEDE
# Summary of the method: as §1
# [3] = biological target: T3, Vav3 5X in LNCaP cells (Homo sapiens, UniProt Q9UKW4, R523S/T522M/T537L/V524P/Y539K); test: as above; type: cell-based; conditions: 10 μM PMA
# T3 sequence (Q9UKW4 1-847 T522M/R523S/V524P/T537L/Y539K): T1 sequence (Q9UKW4 1-847) with T522M, R523S, V524P, T537L, Y539K
# Summary of the method: as §1
# [4] = biological target: T4, Vav2 C1 5X (D9M/K10S/T11P/T24L/Y26K) (Homo sapiens, UniProt P52735, D532M/K533S/T534P/T547L/Y549K); test: [3H]PDBu binding, polyethylene glycol precipitation assay
# T4 sequence (P52735 523-572 D532M/K533S/T534P/T547L/Y549K): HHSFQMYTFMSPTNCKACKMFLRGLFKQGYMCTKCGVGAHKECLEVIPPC
# Summary of the method: (§2)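 GST-fused C1 domain, cloned into pGEX-5x-1 and expressed in BL21 cells. Cultures grown in LB at 37°C to OD 0.5, induced with 0.5 mM IPTG, then grown 4 h at 37°C. Cells lysed with bacterial extraction reagent; protein purified and eluted on a GST spin column. Kd for [3H]PDBu determined by polyethylene glycol precipitation. Values are mean ± SEM of three experiments.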
# [5] = biological target: T5, Vav3 C1 2X (T24L/Y26K) (Homo sapiens, UniProt Q9UKW4, T537L/Y539K); test: as above
# T5 sequence (Q9UKW4 513-562 T537L/Y539K): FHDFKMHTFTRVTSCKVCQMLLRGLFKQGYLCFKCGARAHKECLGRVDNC
# Summary of the method: as §2
# [6] = biological target: T6, Vav3 C1 3X (T9M/R10S/V11P) (Homo sapiens, UniProt Q9UKW4, R523S/T522M/V524P); test: [3H]PDBu binding, polyethylene glycol precipitation assay
# T6 sequence (Q9UKW4 513-562 T522M/R523S/V524P): T5 sequence (Q9UKW4 513-562 T537L/Y539K) with T10M, R11S, V12P, L25T, K27Y
# Summary of the method: as §2, with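 “two replicates.” for “three experiments.”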
# [7] = biological target: T7, Vav3 C1 5X (T9M/R10S/V11P/T24L/Y26K) (Homo sapiens, UniProt Q9UKW4, R523S/T522M/T537L/V524P/Y539K); test: [3H]PDBu binding, polyethylene glycol precipitation assay
# T7 sequence (Q9UKW4 513-562 T522M/R523S/V524P/T537L/Y539K): T5 sequence (Q9UKW4 513-562 T537L/Y539K) with T10M, R11S, V12P
# Summary of the method: as §2
# [8] = biological target: Vav1 C1 WT; conditions: GST-tagged C1 domain; NA, no activity; ref [17]; cited from earlier work
# [9] = biological target: Vav1 C1 2X (T24L/Y26K); conditions: GST-tagged C1 domain; NA, no activity; ref [17]; cited from earlier work
# [10] = biological target: Vav1 C1 3X (E9M/E10S/T11P); conditions: ref [17], cited from earlier work
# [11] = biological target: Vav1 C1 5X (E9M/E10S/T11P/T24L/Y26K); conditions: ref [17], cited from earlier work
# [12] = test system: C1 domain of PKCδ with the corresponding residues in the Vav1 C1 domain; conditions: five amino acids replaced; ref [17]; cited from earlier work
# [13] = GST-tagged C1 domain, mean ± SEM of triplicate experiments
Compound,membrane translocation in response to phorbol ester [1],membrane translocation in response to phorbol ester [2],membrane translocation in response to phorbol ester [3],Relative to PKCδ C1b [4],"Kd [4, 13]",Relative to PKCδ C1b [5],"Kd [5, 13]",Relative to PKCδ C1b [6],"Kd ([6]; GST-tagged C1 domain, mean ± SEM, only 2 replicates)",Relative to PKCδ C1b [7],"Kd [7, 13]",Kd [8],Kd [9],Kd ([10]; GST-tagged C1 domain),Relative to PKCδ C1b [10],Kd ([11]; GST-tagged C1 domain),Relative to PKCδ C1b [11],PDBu binding affinity [12]
"CCCCCCCCCCCCCC(=O)O[C@@H]1[C@@H](C)[C@@]2(O)[C@@H](C=C(CO)C[C@]3(O)C(=O)C(C)=C[C@@H]23)[C@@H]2C(C)(C)[C@]12OC(C)=O [PMA, phorbol 12-myristate 13-acetate]",neither the wild-type Vav3 nor the Vav3 CaWT translocated,neither the wild-type Vav3 nor the Vav3 CaWT translocated,became visible after 10 min but became more evident after 2 h,,,,,,,,,,,,,,,
"CCCC(=O)O[C@@H]1[C@@H](C)[C@@]2(O)[C@@H](C=C(CO)C[C@]3(O)C(=O)C(C)=C[C@@H]23)[C@@H]2C(C)(C)[C@]12OC(=O)CCC [PDBu, Phorbol 12,13-dibutyrate]",,,,3370 ×,0.6507 ± 0.0026 µM,938 ×,0.188 ± 0.035 µM,4380 ×,0.84 ± 0.12 µM,23.5×,0.0047 ± 0.0008 µM,no detectable binding,did not restore phorbol ester binding,7.33 ± 0.49 µM,"38,000 ×",0.00105 ± 0.00014 µM,5.4×,abolished detectable PDBu binding affinity
